In the library only some 2.5% were active in any assay of this set; here they are far more common.
MEKK2wt PB1 HTS = modulators of MEK5 binding to wildtype MEKK2, primary screen, biochemical, multiplex bead flow cytometry, Alexa488-MEK5. Mitogen-activated protein kinase kinase kinase 2 (Homo sapiens), Q9Y2U5. Alexa488-MEK5 binding to MEKK2 WT; actives lie on both sides. binding response (% of control), % at 10 µM. 290,000 tested, 1.1% active; in the data active = binding response below about 67% or above about 130%
ABCB1 inh = ABCB1 efflux pump inhibitors, primary screen, cell-based, multiplex, flow cytometry, ABCG2 counter-screen; CCRF-Adr cells, JC-1 efflux; inhibition, % at 6.6 µM; 190,000 tested, 0.067% active; AID 1326, 2008; in the data active = inhibition above about 40%;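 note: 0% = vehicle and 100% = reference inhibitor; higher value means more JC-1 retained so stronger ABCB1 efflux block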
MEKK2 mut-MEK5 = MEK5 binding signal on mutant MEKK2 PB1, primary screen, biochemical, multiplex bead flow cytometry, Alexa488-MEK5 | Alexa488-MEK5 binding to MEKK2 mutant | percent response, % at 10 µM | 290,000 tested, 0.35% active | AID 1530, 2009; in the data active = percent response above about 24%, passing the limit was not always enough
Efflux pump inh = inhibitors of Candida efflux pumps in yeast, primary screen, S. cerevisiae, Nile Red, multiplex; S. cerevisiae Candida pump triplex; inhibition, % at 10 µM; 330,000 tested, 0.44% active;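 active = plate passing quality check with inhibition over a set limit, or well fluorescence over plate mean plus 4 SD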;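 note: Nile Red retained in pooled yeast measured as flow cytometry median fluorescence; 0% = buffer negative control and 100% = Enniatin B positive control; higher means more Nile Red kept so more efflux inhibition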
MEKK3 PB1 HTS = modulators of MEKK3-MEK5 PB1 binding, primary screen, biochemical, wildtype MEKK3, multiplex bead flow cytometry, Alexa488-MEK5. Mitogen-activated protein kinase kinase kinase 3 (Homo sapiens), Q99759. bead-based flow cytometry, Alexa488-MEK5 binding to MEKK3; actives lie on both sides; 0 = blocked by unlabeled MEK5, 100 = vehicle. binding response (% of control), % at 10 µM. 290,000 tested, 1.4% active;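 active = binding response more than 3 SD above or below the average of its plate-row segment, actives on both sides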;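 note: Alexa488 bead fluorescence after subtracting the streptavidin-only scavenger bead signal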
Target sequence (Q99759 whole entry, looked up): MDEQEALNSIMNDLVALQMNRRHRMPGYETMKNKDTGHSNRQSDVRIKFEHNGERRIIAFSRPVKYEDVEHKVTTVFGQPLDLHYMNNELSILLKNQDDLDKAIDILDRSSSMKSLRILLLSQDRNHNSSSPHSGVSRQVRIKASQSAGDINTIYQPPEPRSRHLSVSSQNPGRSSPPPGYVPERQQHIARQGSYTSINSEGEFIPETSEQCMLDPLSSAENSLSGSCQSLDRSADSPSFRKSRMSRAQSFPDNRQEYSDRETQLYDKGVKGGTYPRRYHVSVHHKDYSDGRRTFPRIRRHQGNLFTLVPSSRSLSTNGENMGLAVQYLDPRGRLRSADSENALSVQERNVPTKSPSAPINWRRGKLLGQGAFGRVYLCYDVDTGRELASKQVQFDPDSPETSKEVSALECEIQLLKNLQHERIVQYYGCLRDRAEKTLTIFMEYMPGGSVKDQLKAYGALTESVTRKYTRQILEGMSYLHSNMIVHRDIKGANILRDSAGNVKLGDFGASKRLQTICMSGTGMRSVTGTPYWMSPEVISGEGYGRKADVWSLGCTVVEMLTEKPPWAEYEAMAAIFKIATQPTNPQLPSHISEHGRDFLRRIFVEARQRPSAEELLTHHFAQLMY
ABCG2 inh = ABCG2 efflux pump inhibitors, primary screen, multiplex with ABCB1, IgMXP3 cells, flow cytometry | Broad substrate specificity ATP-binding cassette transporter ABCG2 (Homo sapiens), Q9UNQ0 | JC-1 efflux | inhibition, % at 6.6 µM | 190,000 tested, 0.1% active | AID 1325, 2008;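 active = inhibition above 80%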;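 note: 0% = DMSO and 100% = nicardipine control wells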
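System: two drug-resistant human cell lines, ABCG2 and ABCB1; controls: nicardipine high and DMSO low controls; times: 10 min exposure at 25 °C with rotation, no wash; detection: flow cytometry of retained JC-1 fluorescence; read-out basis: percent efflux inhibition, scaled nicardipine 100% to DMSO 0%; doses: one concentration, 6.6 µM final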
Cmpd fluor yeast = flagged as fluorescent in efflux inhibitor counter-screen; S. cerevisiae AD/pABC3, compound fluorescence, flow cytometry; 1,700 tested, 4% active; shares compounds with Efflux pump inh; fluorescence ratio to DMSO, % at 10 µM; AID 588517;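 active = fluorescence ratio to DMSO above its plate's cutoff, the plate mean ratio plus 5 SD, cut at about 210% in these data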;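 note: unstained yeast with no Nile Red so the signal is compound autofluorescence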
CaMdr1 efflux inh = inhibitors of Candida albicans Mdr1 efflux, confirmation, flow cytometry, singleplex, Cherry Pick1 set. 1,700 tested, 1% active. S. cerevisiae AD/CaMDR1, Nile Red efflux. shares compounds with Efflux pump inh. inhibition, % at 10 µM; in the data active = inhibition above about 26%;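 note: 0% = DMSO vehicle and 100% = reference inhibitor; higher means more Nile Red retained so more efflux inhibition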
CaCdr2 efflux inh = inhibitors of Candida albicans Cdr2 efflux pump, confirmation, S. cerevisiae AD/CaCDR2, flow cytometry, cherry pick 1, singleplex | shares compounds with Efflux pump inh | Nile Red retention | Nile Red retention ratio vs DMSO, % at 10 µM | 1,700 tested, 4% active; in the data active = Nile Red retention ratio vs DMSO above about 190%;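 note: higher ratio means more blocking of Cdr2 efflux of the dye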
Cdr1 pump inh = inhibitors of Candida albicans Cdr1 efflux pump, confirmation, S. cerevisiae AD/CaCDR1, flow cytometry, cherry pick 1, singleplex | shares compounds with Efflux pump inh | Nile Red efflux | inhibition, % at 10 µM | 1,700 tested, 1% active;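 active = inhibition above the screen-wide mean plus twice its standard deviation, cut at about 32% in these data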
An asterisk follows results filed as active; · = not tested or not shown.

SMILES	MEKK2wt PB1 HTS	ABCB1 inh	MEKK2 mut-MEK5	Efflux pump inh	MEKK3 PB1 HTS	ABCG2 inh	Cmpd fluor yeast	CaMdr1 efflux inh	CaCdr2 efflux inh	Cdr1 pump inh
CCN(CC)S(=O)(=O)c1cccc(NC(=O)CCNC(=O)NC23CC4CC(CC(C4)C2)C3)c1	·	·	·	0	·	·	·	·	·	·
O=c1c(/C=N/N2CCOCC2)c(C(F)(F)F)[nH]n1-c1ccccc1	96	0	-2	0	95	8	·	·	·	·
CCC(C)c1ccc(C(C)NC(=S)NC2CCCCC2)cc1 (centres undefined)	110	·	4	1.5*	101	·	99	0	95	0
Cc1cccc(NC(=O)CNC(=O)Cc2ccc(S(=O)(=O)N3CCOCC3)s2)c1C	·	·	·	0	·	·	·	·	·	·
COc1ccc(N(CC(=O)Nc2cccc([N+](=O)[O-])c2C)S(C)(=O)=O)cc1OC	99	1	-2	8.9*	102	7	98	0	103	0
Cn1ccc(NC(=O)c2ccc(Cl)cc2)n1	·	·	·	151*	·	·	106	0	100	0
Cc1ccc(S(=O)(=O)N(C)C)cc1NC(=O)Cn1c(CN2CCOCC2)nc2ccccc2c1=O	88	0	2	0	96	2	·	·	·	·
CCCn1c(N)c(C(=O)CSc2nnc(-c3cccs3)n2C2CC2)c(=O)[nH]c1=O	·	·	·	0	·	·	·	·	·	·
NS(=O)(=O)c1ccc(CCNC(=O)Nc2ccc(Cl)c(Cl)c2)cc1	102	0	1	1.4*	100	0	183	0	101	0
O=C(Nc1ccc2c(c1)nc1n2CCN(C2CCCCC2)C1)c1ccco1	86	·	-10	·	77	·	·	·	·	·
COc1ccc(/C(C)=N/Nc2ncc(Cl)cc2Cl)c(O)c1	101	0	-2	0	104	4	·	·	·	·
Cn1c(CCc2nc3ccccc3[nH]2)nnc1SCC#N	96	0	-11	0	106	11	·	·	·	·
CCSc1nnc(NC(NC(=O)c2ccco2)(C(F)(F)F)C(F)(F)F)s1	100	0	-2	0	101	1	·	·	·	·
COC(=O)/C(=C1/Oc2ccc(C)cc2S1)C(F)(F)F	99	0	3	0	101	2	·	·	·	·
CCN(CC)c1ccc(/C=C(\C#N)C(N)=O)cc1	97	0	-6	·	103	0	·	·	·	·
CN1CCN(c2ccc(C(=O)c3ccc(Br)cc3)cc2[N+](=O)[O-])CC1	121	2	7	33*	106	19	104	0	92	0
CN(C)C(=O)CSc1nc2ccc(N3C(=O)c4ccccc4C3=O)cc2s1	91	·	-17	0.7*	88	·	90	0	100	0
N#C/C(C(N)=O)=C1/SC=C(c2ccccc2)N1c1ccccc1	96	·	20	0	107	·	·	·	·	·
CC1(C)OC(=O)C(=NNc2ccccc2)C(=O)O1	88	0	-3	9.7*	84	0	110	0	105	0

Bioassay records deposited in PubChem BioAssay by NMMLSC.
